From ChEMBL document CHEMBL3044924, “Design, synthesis, and insecticidal activities of phthalamides containing a hydrazone substructure” (2010)
In brackets after ≈: the same amount, converted by molar mass. Activity calls are given as the source filed them. The calls are words filed in the database; no cut-off is given here.

How the values were obtained:
[1] = tested on: Myzus persicae; experiment: Stomach toxicity in adult Myzus persicae (green peach aphid) in compound treated cabbage leaves assessed as mortality at 600 mg/L at 25 degC and 85% RH for 24 hr; format: functional, organism-based
[2] = tested on: Myzus persicae; experiment: Insecticidal activity against adult Myzus persicae (green peach aphid) in compound treated cabbage leaves assessed as mortality at 600 mg/L at 25 degC and 85% RH for 24 hr; format: functional
[3] = tested on: Plutella xylostella; experiment: Larvicidal activity against second instar Plutella xylostella (diamondback moth) in compound treated cabbage leaves assessed as mortality at 600 mg/L measured after 3 days; format: functional; conditions: 72 h
Summary of the method: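 Lab-reared field-collected stock (Haidian, Beijing), second-instar larvae. Leaf-dip assay: 2.0 cm cabbage leaf disks dipped 5 s in test solution, air-dried, then placed in a 6.0 cm tube lined with filter paper. Larvae added within 10 s. Mortality (%) scored 3 days after treatment, two replicates.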

[4] = tested on: Myzus persicae; experiment: Insecticidal activity against adult Myzus persicae (green peach aphid) in compound treated cabbage leaves assessed as mortality at 50 mg/L at 25 degC and 85% RH for 24 hr; format: functional
Summary of the method: (§1)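 Aphids exposed to treated leaf at 200, 50 and 12.5 mg/L. Mortality corrected for untreated controls with Abbott's formula.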

[5] = tested on: Myzus persicae; experiment: Insecticidal activity against adult Myzus persicae (green peach aphid) in compound treated cabbage leaves assessed as mortality at 200 mg/L at 25 degC and 85% RH for 24 hr; format: functional; summary of the method: as §1
[6] = tested on: Myzus persicae; experiment: Insecticidal activity against adult Myzus persicae (green peach aphid) in compound treated cabbage leaves assessed as mortality at 12.5 mg/L at 25 degC and 85% RH for 24 hr; format: functional; summary of the method: as §1
[7] = tested on: Myzus persicae; experiment: Insecticidal activity against adult Myzus persicae (green peach aphid) in compound treated cabbage leaves assessed as mortality at 25 degC and 85% RH for 24 hr; format: functional

SMILES	Activity [1]	mortality at 600 µg/mL [2] [%]	mortality at 600 µg/mL [3] [%]	mortality at 50 µg/mL [4] [%]	mortality at 200 µg/mL [5] [%]	mortality at 12.5 µg/mL [6] [%]	LC50 [7] [µg/mL]
CC(C)NC(=O)c1ccc(Cl)cc1C(=O)NN=Cc1cccs1	Active	98.7	0	30.3	45.5	24	70.5 (≈ 202 µM)
CCCCNC(=O)c1ccc(Cl)cc1C(=O)NN=Cc1ccc(C(F)(F)F)cc1	Active	96.6	33.3	22.9	49.3	12.5	130 (≈ 305 µM)
O=C(NN=Cc1ccccc1Cl)c1cc(Cl)ccc1C(=O)NC1CCCCC1	Active	100	66.7	28	41.3	26.2	148 (≈ 355 µM)
Cc1cc(C(F)(C(F)(F)F)C(F)(F)F)ccc1NC(=O)c1cccc(I)c1C(=O)NC(C)(C)CS(C)(=O)=O [FLUBENDIAMIDE]							184 (≈ 270 µM)
O=C(NN=Cc1ccc(O)cc1)c1cc(Cl)ccc1C(=O)NC1CCCCC1	Active	92.6	55.6	19.4	24.6	25.7	244 (≈ 611 µM)
CC(C)NC(=O)c1ccc(Cl)cc1C(=O)NN=Cc1ccc(F)cc1	Active	91.3	100	52.8	57.8	21.9	68.1 (≈ 188 µM)
Cc1ccc(C=NNC(=O)c2cc(Cl)ccc2C(=O)NC2CCCCC2)o1	Active	93	33.3	7.3	16	0	271 (≈ 700 µM)
CCCCNC(=O)c1ccc(Cl)cc1C(=O)NN=Cc1ccco1	Active	100	44.4	11.7	20	0	234 (≈ 673 µM)
O=C(NN=Cc1cccs1)c1cc(Cl)ccc1C(=O)NC1CCCCC1	Active	98.8	33.3	13.5	37.8	19.6	113 (≈ 290 µM)
Cc1ccsc1C=NNC(=O)c1cc(Cl)ccc1C(=O)NC1CCCCC1	Active	90.6	11.1	41.7	45.2	22.4	58.9 (≈ 146 µM)
O=C(NN=Cc1ccco1)c1cc(Cl)ccc1C(=O)NC1CCCCC1	Active	100	33.3	20	15.7	8.2	221 (≈ 592 µM)
Cc1ccc(C=NNC(=O)c2cc(Cl)ccc2C(=O)NC(C)C)s1	Active	100	55.6	32.7	52.3	29.3	76.2 (≈ 209 µM)
CCCCNC(=O)c1ccc(Cl)cc1C(=O)NN=Cc1ccccc1F	Active	94.6	22.2	34	39.6	9.7	122 (≈ 324 µM)
CCCCNC(=O)c1ccc(Cl)cc1C(=O)NN=Cc1cccs1	Active	98.6	44.4	23.3	35.7	9.4	124 (≈ 341 µM)
CC(C)NC(=O)c1ccc(Cl)cc1C(=O)NN=Cc1ccco1	Active	100	44.4	25.4	29.3	18.6	161 (≈ 484 µM)
Cc1ccc(C=NNC(=O)c2cc(Cl)ccc2C(=O)NC(C)C)o1	Active	96.4	44.4	16.9	50	13.8	122 (≈ 350 µM)
CCCCNC(=O)c1ccc(Cl)cc1C(=O)NN=Cc1ccc(F)cc1	Active	97.7	33.3	18.6	20	19	310 (≈ 825 µM)
Cc1ccsc1C=NNC(=O)c1cc(Cl)ccc1C(=O)NC(C)C	Active	90.6	44.4	25.5	56.1	16.3	124 (≈ 342 µM)
CC(C)NC(=O)c1ccc(Cl)cc1C(=O)NN=Cc1ccc(O)cc1	Active	100	55.6	16.9	55.6	5.4	129 (≈ 357 µM)
CC(C)NC(=O)c1ccc(Cl)cc1C(=O)NN=Cc1ccccc1Cl	Active	92.9	33.3	12.5	28.2	16.3	171 (≈ 451 µM)
O=C(NN=Cc1ccccc1F)c1cc(Cl)ccc1C(=O)NC1CCCCC1	Active	90.2	33.3	8.3	23.8	5.9	276 (≈ 687 µM)
Cc1nn(-c2ccccc2)c(Cl)c1C=NNC(=O)c1cc(Cl)ccc1C(=O)NC1CCCCC1	Active	91.9	66.7	9.1	9.5	16.7	266 (≈ 534 µM)
